Several values for one entry are separate records, joined by “and”; a condition that tells them apart may be missing. Equal values may be shown once. Read-outs that look alike come from different tables or passages of the source.
Legend:
[1] = tested on: E18 rat cortical neurons; assay: KCl-induced Ca2+ influx, Fura-2 imaging; assay type: cell-based; settings: 100 μM, 46.5 mM KCl
[2] = tested on: voltage-gated Na+ channels in CAD cells; settings: earlier study; cited from earlier work
[3] = tested on: voltage-gated Na+ channels in CAD cells; assay: Recovery of Na+ channels from inactivation/block in CAD cells; assay type: cell-based; settings: vs control
Summary of the method: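 CAD cells under whole-cell clamp, test compound (100, 8.5 or 15 μM) or control. Cells were held at −120 mV and depolarized to 0 mV, for 5 s (slow inactivation) or a 10 ms prepulse. They were then returned to −120 mV for a variable recovery interval before a test step to 0 mV. Sweeps ran at 0.5 Hz for short recoveries and slower for longer ones.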

[4] = tested on: voltage-gated Na+ channels in CAD cells; assay type: cell-based
Summary of the method: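 Steady-state fast inactivation in whole-cell clamped CAD cells used a 500 ms conditioning pulse. Test compound ranged 0.3–500 μM; control was DMSO vehicle. Recordings were taken 3–4 min after break-in and compared with drug-free cells. V1/2 and k came from single Boltzmann fits of each recording, averaged as mean ± SEM. n = 7 for V1/2, n = 6 for τinact. Student's t-test vs DMSO.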

[5] = tested on: formalin-induced pain, chronic (late-phase) inflammatory pain; assay: Formalin-induced pain model; assay type: in vivo; settings: mouse, i.p., the lower the percent the more effective the compound
[6] = tested on: voltage-gated Na+ channels in CAD cells; assay: Development of inhibition/slow inactivation of Na+ currents in CAD cells; assay type: cell-based; settings: vehicle 0.52 ± 0.09
[7] = tested on: site 2 sodium channel; assay: Site 2 sodium channel binding; settings: 10 μM, Cerep, data not shown
[8] = tested on: voltage-gated Na+ channels in CAD cells; assay: Frequency; assay type: cell-based; settings: 10 Hz; for Pulse in the train at which use-dependent block was first observed: 30-pulse train
Summary of the method: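 CAD cells were whole-cell clamped at −80 mV and given a train of 30 pulses (20 ms to −10 mV) at 10 Hz, with test compound (100, 8.5 or 15 μM) or control. Available current was the peak at pulse N divided by the pulse 1 peak. 5–7 cells per condition, averaged ± SEM.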

[9] = tested on: voltage-gated Na+ channels in CAD cells; assay type: cell-based; settings: for Maximal fraction of current unavailable by depolarization: 20 mV, control 0.42 ± 0.02
[10] = tested on: tibial-nerve injury (TNI) mechanical hypersensitivity; assay: Tibial-nerve injury; assay type: in vivo, Sprague–Dawley rats; settings: rats, 10 mg/kg i.p.
[11] = tested on: voltage-gated Na+ channels in CAD cells; settings: 30 μM; cited from earlier work

For `COC[C@H](NC(C)=O)C(=O)NCc1ccccc1` [(S)-4], the “Inhibition of Ca2+ amplitude (KCl-induced Ca2+ influx)” value [1] is given as 13.74 ± 1.26% and the “Inhibition of peak Na+ currents” value [2] is given as “no inhibition”.

With `COC[C@@H](NC(C)=O)C(=O)NCc1ccc(-c2cccc(F)c2)cc1` [(R)-11] the “Time course of recovery from the 10-ms depolarization” value (“Time course of recovery” for short) ([3]; 15 μM) was “not different from control”, the “Recovery kinetics after 5 s depolarization (slow inactivation induced)” value (“Recovery kinetics” below) ([3]; 15 μM, significant between 100 ms to 2 s) was “slowed recovery kinetics” and the “Shift in V1/2 of fast inactivation in the hyperpolarizing direction” value (shortened to “Shift … in the hyperpolarizing direction”) ([4]; 30 μM) was 8.0 mV. The “Protection vs control, chronic (late-phase) inflammatory pain” value ([5]; 12 mg/kg) was 97%, the “Fraction of current available at 8 s prepulse duration” value (“Fraction … at 8 s prepulse duration” below) ([6]; 15 μM) was 0.12 ± 0.04 and the “Displacement, site 2 sodium channel binding” value [7] was 31–46%. The “Peak current lower than control at the last pulse (pulse 30)” value (“Peak current lower than control” for short) ([8]; 15 μM) was 45%, the “Pulse in the train at which use-dependent block was first observed” value (from here on “Pulse in the train”) ([8]; 15 μM) was 3 pulse and the “Maximal fraction of current unavailable by depolarization” value (shortened to “Maximal fraction of current unavailable”) ([9]; 30 μM) was 0.94 ± 0.004.

For `COC[C@@H](NC(C)=O)C(=O)NCc1ccc(OCc2cccc(F)c2)cc1` [(R)-7], the “Time course of recovery” value ([3]; 8.5 μM) was “slight slowing”, the “Recovery kinetics” value ([3]; 8.5 μM, significant between 100 ms to 2 s) was “slowed recovery kinetics” and the “Reversal of tactile hypersensitivity” value ([10]; 14 days after TNI, 1 hour after administration) was ~ 90%. The “Mechanical withdrawal thresholds 24 hours after injection” value ([10]; four weeks after TNI, 24 hours) was “returned to pre-drug levels”, the “Time constant for inactivation (τinact)” value ([4]; 0.3 μM, DMSO 1.32 ± 0.12 ms) was 0.73 ± 0.05 ms and the “Shift … in the hyperpolarizing direction” value ([4]; 30 μM) was ~ 21.4 mV and 21.4 mV. For the same compound, the “V1/2 value for fast inactivation” value ([4]; 30 μM, DMSO −63.2 ± 0.9 mV) was −84.6 ± 1.2 mV, the “Protection vs control, chronic (late-phase) inflammatory pain” value ([5]; 15 mg/kg) was 44% and the “Fraction … at 8 s prepulse duration” value ([6]; 8.5 μM) was 0.20 ± 0.04. The “Peak current lower than control” value ([8]; 8.5 μM) was 40%, the “Pulse in the train” value ([8]; 8.5 μM) was 3 pulse and the “Fraction of current available at −50 mV” value ([9]; 30 μM, vs cells without drug) was “significantly decreased the fraction of current available”. The “Maximal fraction of current unavailable” value ([9]; 30 μM) was 0.91 ± 0.01.

With `COC[C@H](NC(C)=O)C(=O)NCc1ccc(OCc2cccc(F)c2)cc1` [(S)-7] the “Shift … in the hyperpolarizing direction” value ([4]; 500 μM) was 19.9 mV, the “Fraction of current available at −50 mV” value ([9]; 500 μM (highest dose)) was “reduced the available current but not to the extent observed with (R)-7” and the “Potential above which (more depolarized) slow inactivation was observed” value ([9]; 5 s conditioning prepulses) was greater than −80 mV. For the same compound, the “Maximal fraction of current unavailable” value ([9]; 500 μM) was 0.76 ± 0.02.

For `COC[C@@H](NC(C)=O)C(=O)NCc1ccc(COc2ccccc2F)cc1` [(R)-10], the “Shift … in the hyperpolarizing direction” value ([4]; 100 μM) was 17.6 mV, the “Displacement, site 2 sodium channel binding” value [7] was 31–46% and the “Fold lower IC50 for slow inactivation compared with (R)-4 (85 μM)” value [9] was 16 fold. For the same compound, the “Maximal fraction of current unavailable” value ([9]; 100 μM) was 0.90 ± 0.007.

In the case of `COC[C@@H](NC(C)=O)C(=O)NCc1ccccc1` [(R)-4, Lacosamide, reference compound], the “Time course of recovery” value ([3]; 100 μM) is given as “not different from control”, the “Recovery kinetics” value ([3]; 100 μM, significant between 100–512 ms) is given as “slowed recovery kinetics” and the “Inhibition of peak Na+ currents” value [2] is given as ~ 40%. The “Fraction … at 8 s prepulse duration” value ([6]; 100 μM) was 0.32 ± 0.01, the “Shift in V1/2 of fast inactivation” value [11] was 0.7 mV and the “Peak current lower than control” value ([8]; 100 μM) was ~ 9%. The “Pulse in the train” value ([8]; 100 μM) was roughly 19 pulse.

Reference: article PMC3134314 (ACS chemical neuroscience, 2011)
